Assay results: ChEMBL document CHEMBL2177039, “Identification of a chemical probe for bromo and extra C-terminal bromodomain inhibition through optimization of a fragment-derived hit” (J Med Chem, 2012)
Each block holds one compound with its values, some of them ahead of it.

How the values were obtained:
[1] = molecular target: Bromodomain-containing protein 4 (Homo sapiens, UniProt O60885); assay: Inhibition of BRD4 isoform 1 by AlphaScreen assay
Procedure, shortened: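 His-tagged bromodomain protein preincubated 30 min at room temperature with compound in 50 mM HEPES, 100 mM NaCl, 0.1% BSA, pH 7.4, plus 0.05% CHAPS; biotinylated peptide added for a further 30 min; streptavidin donor and nickel chelate acceptor beads (25 µg/ml each) then added, 60 min in the dark.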

[2] = Protein binding in rat plasma; format: ADME, cell-free; conditions: read-out: PPB (converted)
CREB-binding protein [3] = molecular target: T1, CREB-binding protein (Homo sapiens, UniProt Q92793); assay: Binding affinity to CREBBP by SPR method
[4] = molecular target: Bromodomain-containing protein 3 (Homo sapiens) (UniProt Q15059); assay: Binding affinity to BRD3 isoform 1 assessed as change in melting temperature at 10 uM by thermal shift assay
[5] = Half life in rat at 1 mg/kg, iv; format: ADME, organism-based; set-up: dose 1 mg/kg, route intravenous; conditions: in vivo
[6] = molecular target: Protein polybromo-1 (Homo sapiens) (UniProt Q86U86); assay: Binding affinity to pb1 isoform 5 assessed as change in melting temperature at 10 uM by thermal shift assay
[7] = molecular target: Bromodomain-containing protein 3 (Homo sapiens) (UniProt Q15059); assay: Binding affinity to BRD3 isoform 2 assessed as change in melting temperature at 10 uM by thermal shift assay
CREB-binding protein [8] = molecular target: T1, CREB-binding protein; assay: Binding affinity to CREBBP assessed as change in melting temperature at 10 uM by thermal shift assay
Liver microsomes = assay: Half life in rat liver microsomes; format: ADME, Microsome
[9] = Tmax in mouse at 2 mg/kg, sc; format: ADME, organism-based; set-up: dose 2 mg/kg, route subcutaneous; conditions: in vivo
[10] = Half life in mouse at 2 mg/kg, sc; format: ADME, organism-based; set-up: dose 2 mg/kg, route subcutaneous; conditions: in vivo
PBMC = assay: Inhibition of LPS-induced IL6 production in human PBMC by ELISA; format: functional, cell-based
Procedure, shortened: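 Mononuclear cells washed in Ca/Mg-free PBS, then RPMI + 5% FBS; plated at 2E5 cells/well. Compound added at 0.1% DMSO final and preincubated 30 min; stimulated with ultrapure LPS O111:B4 at 0.5 ng/ml final. Supernatants collected after 20 h; cytokines measured by multiplex ELISA.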

[11] = molecular target: Bromodomain testis-specific protein (Homo sapiens) (UniProt Q58F21); assay: Binding affinity to BRDT isoform 1 assessed as change in melting temperature at 10 uM by thermal shift assay
[12] = Oral bioavailability […] in rat at 2 mg/kg; format: ADME, organism-based; conditions: in vivo
[13] = molecular target: Bromodomain-containing protein 2 (Homo sapiens) (UniProt P25440); assay: Binding affinity to BRD2 isoform 2 assessed as change in melting temperature at 10 uM by thermal shift assay
[14] = molecular target: Bromodomain-containing protein 2 (Homo sapiens) (UniProt P25440); assay: Binding affinity to BRD2 isoform 1 assessed as change in melting temperature at 10 uM by thermal shift assay
[15] = molecular target: Bromodomain adjacent to zinc finger domain protein 2B (Homo sapiens) (UniProt Q9UIF8); assay: Binding affinity to BAZ2B assessed as change in melting temperature at 10 uM by thermal shift assay
[16] = Cmax in mouse at 2 mg/kg, sc; format: ADME, organism-based; set-up: dose 2 mg/kg, route subcutaneous; conditions: in vivo
[17] = molecular target: Histone acetyltransferase KAT2B (Homo sapiens) (UniProt Q92831); assay: Binding affinity to PCAF assessed as change in melting temperature at 10 uM by thermal shift assay
[18] = Volume of distribution in rat at 1 mg/kg, iv; format: ADME, organism-based; set-up: dose 1 mg/kg, route intravenous; conditions: in vivo
[19] = Plasma clearance in rat at 1 mg/kg, iv; format: ADME, organism-based; set-up: dose 1 mg/kg, route intravenous
[20] = Drug concentration in rat gut at 1 mg/kg, iv measured 7 hrs post dose; format: ADME, organism-based; set-up: dose 1 mg/kg, route intravenous; conditions: read-out: Drug uptake

Bromodomain-containing protein 3 (Homo sapiens), sequence (Q15059 2-726 limits assumed): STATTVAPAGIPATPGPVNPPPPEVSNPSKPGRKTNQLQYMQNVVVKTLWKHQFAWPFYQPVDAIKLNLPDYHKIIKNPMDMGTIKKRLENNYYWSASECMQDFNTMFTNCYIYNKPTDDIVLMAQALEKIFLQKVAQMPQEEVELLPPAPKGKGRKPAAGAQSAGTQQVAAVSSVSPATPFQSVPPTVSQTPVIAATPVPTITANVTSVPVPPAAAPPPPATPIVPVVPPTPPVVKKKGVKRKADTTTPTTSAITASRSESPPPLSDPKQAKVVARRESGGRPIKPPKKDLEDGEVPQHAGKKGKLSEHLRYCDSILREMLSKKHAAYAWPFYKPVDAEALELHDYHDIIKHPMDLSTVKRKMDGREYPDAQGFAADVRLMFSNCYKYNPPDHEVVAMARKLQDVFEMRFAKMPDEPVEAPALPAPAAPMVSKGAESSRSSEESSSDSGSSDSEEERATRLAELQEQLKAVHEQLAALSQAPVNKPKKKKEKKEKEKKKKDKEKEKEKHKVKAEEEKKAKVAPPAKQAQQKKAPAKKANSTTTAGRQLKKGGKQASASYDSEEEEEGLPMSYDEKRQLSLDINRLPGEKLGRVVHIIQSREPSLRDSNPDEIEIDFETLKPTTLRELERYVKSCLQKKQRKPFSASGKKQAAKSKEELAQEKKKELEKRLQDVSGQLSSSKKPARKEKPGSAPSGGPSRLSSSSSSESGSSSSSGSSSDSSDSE
Bromodomain-containing protein 2 (Homo sapiens), sequence (P25440 whole entry, looked up, the tested form may be a part, canonical isoform): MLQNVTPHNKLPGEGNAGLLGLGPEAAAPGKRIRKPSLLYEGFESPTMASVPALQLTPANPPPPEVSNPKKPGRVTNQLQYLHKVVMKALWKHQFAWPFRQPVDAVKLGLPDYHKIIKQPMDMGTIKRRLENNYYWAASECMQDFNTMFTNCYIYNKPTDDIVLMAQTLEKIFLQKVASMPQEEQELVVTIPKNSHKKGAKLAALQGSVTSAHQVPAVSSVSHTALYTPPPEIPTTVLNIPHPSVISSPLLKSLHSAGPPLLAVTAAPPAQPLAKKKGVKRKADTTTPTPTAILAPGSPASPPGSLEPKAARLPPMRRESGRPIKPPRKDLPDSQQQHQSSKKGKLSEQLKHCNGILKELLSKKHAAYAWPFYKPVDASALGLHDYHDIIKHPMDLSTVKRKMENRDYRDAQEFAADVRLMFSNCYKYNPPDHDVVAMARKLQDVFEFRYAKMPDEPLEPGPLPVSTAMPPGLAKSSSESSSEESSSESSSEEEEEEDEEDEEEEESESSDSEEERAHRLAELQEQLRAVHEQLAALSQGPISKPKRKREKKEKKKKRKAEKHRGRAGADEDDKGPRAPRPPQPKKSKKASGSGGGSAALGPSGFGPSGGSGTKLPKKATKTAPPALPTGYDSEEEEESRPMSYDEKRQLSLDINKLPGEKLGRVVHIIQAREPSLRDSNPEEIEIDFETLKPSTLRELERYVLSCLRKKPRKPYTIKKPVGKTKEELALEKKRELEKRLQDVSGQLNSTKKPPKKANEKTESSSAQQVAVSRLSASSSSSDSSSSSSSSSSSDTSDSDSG
Bromodomain adjacent to zinc finger domain protein 2B (Homo sapiens), sequence (Q9UIF8 whole entry, the tested form may be a part): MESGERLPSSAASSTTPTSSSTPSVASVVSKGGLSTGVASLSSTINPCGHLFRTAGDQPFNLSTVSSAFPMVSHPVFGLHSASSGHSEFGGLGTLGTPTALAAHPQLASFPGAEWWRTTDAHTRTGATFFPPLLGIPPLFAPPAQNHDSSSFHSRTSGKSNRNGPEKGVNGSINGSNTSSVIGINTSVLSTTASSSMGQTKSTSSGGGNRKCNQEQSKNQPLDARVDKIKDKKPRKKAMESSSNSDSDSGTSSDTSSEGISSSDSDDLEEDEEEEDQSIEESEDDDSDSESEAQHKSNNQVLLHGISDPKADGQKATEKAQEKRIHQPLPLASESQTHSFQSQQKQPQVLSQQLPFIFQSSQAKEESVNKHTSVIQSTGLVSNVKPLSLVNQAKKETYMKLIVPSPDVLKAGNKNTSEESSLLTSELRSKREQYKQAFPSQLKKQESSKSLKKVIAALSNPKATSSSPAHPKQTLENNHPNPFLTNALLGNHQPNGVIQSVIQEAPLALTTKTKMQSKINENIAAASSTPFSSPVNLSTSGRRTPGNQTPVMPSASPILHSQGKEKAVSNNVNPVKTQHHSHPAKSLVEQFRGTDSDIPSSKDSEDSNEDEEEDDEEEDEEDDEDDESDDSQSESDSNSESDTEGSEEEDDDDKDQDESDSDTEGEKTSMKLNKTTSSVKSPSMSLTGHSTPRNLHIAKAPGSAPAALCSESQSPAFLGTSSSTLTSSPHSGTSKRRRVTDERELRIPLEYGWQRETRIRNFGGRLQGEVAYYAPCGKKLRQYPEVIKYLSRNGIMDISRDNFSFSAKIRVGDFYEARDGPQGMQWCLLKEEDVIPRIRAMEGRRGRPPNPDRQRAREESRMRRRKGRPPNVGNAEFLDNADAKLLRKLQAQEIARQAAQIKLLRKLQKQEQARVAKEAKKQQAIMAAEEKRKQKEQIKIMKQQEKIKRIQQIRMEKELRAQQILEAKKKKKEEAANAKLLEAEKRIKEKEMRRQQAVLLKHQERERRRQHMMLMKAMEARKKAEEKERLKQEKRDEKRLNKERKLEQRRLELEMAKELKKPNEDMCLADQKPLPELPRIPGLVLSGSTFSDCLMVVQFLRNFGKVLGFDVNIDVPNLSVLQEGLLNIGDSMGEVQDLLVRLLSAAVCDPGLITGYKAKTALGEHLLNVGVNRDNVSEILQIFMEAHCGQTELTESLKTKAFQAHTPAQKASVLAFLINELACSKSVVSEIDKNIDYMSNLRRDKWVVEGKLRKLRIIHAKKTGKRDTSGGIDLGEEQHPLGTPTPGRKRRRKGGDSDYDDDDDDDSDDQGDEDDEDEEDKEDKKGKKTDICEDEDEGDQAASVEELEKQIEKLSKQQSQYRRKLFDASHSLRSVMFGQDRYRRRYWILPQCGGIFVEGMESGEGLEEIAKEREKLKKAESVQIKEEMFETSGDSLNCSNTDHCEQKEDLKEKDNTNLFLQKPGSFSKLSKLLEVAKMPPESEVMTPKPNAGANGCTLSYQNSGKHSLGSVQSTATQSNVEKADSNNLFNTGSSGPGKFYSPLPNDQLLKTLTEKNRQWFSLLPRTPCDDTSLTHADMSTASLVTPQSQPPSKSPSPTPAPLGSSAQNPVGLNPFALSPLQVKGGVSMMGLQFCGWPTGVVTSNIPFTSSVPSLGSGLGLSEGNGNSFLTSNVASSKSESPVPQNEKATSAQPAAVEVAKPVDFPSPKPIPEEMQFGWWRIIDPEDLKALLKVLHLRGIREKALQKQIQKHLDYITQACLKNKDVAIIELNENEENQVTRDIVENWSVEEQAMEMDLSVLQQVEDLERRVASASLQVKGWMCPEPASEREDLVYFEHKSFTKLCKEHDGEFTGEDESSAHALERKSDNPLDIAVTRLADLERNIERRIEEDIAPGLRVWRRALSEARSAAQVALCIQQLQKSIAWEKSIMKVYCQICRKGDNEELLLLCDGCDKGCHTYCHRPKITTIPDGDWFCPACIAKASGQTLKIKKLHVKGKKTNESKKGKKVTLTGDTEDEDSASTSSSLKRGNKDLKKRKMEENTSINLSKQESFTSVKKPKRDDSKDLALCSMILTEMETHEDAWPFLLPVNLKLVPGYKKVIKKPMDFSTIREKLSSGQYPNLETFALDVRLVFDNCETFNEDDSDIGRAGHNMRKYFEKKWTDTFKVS
Histone acetyltransferase KAT2B (Homo sapiens), sequence (Q92831 whole entry, looked up): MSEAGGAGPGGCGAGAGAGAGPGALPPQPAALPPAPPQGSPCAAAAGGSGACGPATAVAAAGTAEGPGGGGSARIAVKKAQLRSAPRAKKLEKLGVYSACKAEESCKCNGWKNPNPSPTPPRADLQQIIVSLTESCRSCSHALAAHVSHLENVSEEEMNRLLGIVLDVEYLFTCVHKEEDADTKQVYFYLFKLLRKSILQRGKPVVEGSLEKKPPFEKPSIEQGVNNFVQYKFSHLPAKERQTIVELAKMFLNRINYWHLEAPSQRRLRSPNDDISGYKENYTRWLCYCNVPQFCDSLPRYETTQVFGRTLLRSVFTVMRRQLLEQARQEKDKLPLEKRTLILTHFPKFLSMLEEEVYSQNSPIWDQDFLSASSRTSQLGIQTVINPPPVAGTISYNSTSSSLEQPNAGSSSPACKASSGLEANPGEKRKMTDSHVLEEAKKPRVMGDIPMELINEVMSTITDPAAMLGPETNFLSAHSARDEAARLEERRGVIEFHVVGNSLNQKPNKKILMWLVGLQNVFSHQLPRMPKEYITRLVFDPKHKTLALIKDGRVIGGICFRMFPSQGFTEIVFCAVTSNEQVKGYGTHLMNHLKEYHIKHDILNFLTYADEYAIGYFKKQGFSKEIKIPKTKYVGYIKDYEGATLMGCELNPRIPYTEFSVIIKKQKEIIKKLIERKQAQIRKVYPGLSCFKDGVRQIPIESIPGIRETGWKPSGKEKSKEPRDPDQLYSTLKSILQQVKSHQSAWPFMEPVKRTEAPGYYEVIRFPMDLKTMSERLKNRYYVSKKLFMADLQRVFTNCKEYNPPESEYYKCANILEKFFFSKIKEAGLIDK

IC50 [1]: 470 nM
SMILES: CN1Cc2cc(NS(=O)(=O)c3ccccc3C(F)(F)F)ccc2NC1=O

IC50 [1]: 360 nM
SMILES: CN1Cc2cc(NS(=O)(=O)c3ccccc3F)ccc2NC1=O

IC50 [1]: 1900 nM
SMILES: CCNS(=O)(=O)c1ccc2c(c1)CN(C)C(=O)N2

IC50 [1]: 180 nM
SMILES: CN1Cc2cc(NS(=O)(=O)c3ccc(F)cc3Cl)ccc2NC1=O

fraction unbound [2]: 0.31 | Kd (CREB-binding protein [3]): 49000 nM | ΔTm [4]: 5.24 °C | half-life [5]: 1 h | ΔTm [6]: 0.83 °C | ΔTm [7]: 5.45 °C | ΔTm (CREB-binding protein [8]): 1.7 °C | t1/2 (Liver microsomes): > 2 h | Tmax [9]: 1 h | half-life [10]: 2 h | ΔTm [11]: 2.08 °C | bioavailability [12]: 32% | ΔTm [13]: 5.32 °C | ΔTm [14]: 4.61 °C | ΔTm [15]: 0.3 °C | Cmax [16]: 58 ng/mL | ΔTm [17]: 0.81 °C | Vd [18]: 1 L/kg | clearance [19]: 18 mL/min/kg | concentration at 7 h [20]: 62 ng/mL
SMILES: COc1ccccc1S(=O)(=O)Nc1ccc2c(c1)CN(C)C(=O)N2
EC50 (PBMC): 1890 nM

IC50 [1]: 2300 nM
SMILES: CN1Cc2cc(NS(=O)(=O)c3ccc(C#N)cc3)ccc2NC1=O

IC50 [1]: 220 nM
SMILES: Cc1ccccc1S(=O)(=O)Nc1ccc2c(c1)CN(C)C(=O)N2

IC50 [1]: 4800 nM
SMILES: CN1Cc2cc(S(=O)(=O)N3CCCC3)ccc2NC1=O

IC50 [1]: 880 nM
SMILES: CN1Cc2cc(NS(=O)(=O)c3ccccc3)ccc2NC1=O

IC50 [1]: 730 nM
SMILES: COc1cccc(S(=O)(=O)Nc2ccc3c(c2)CN(C)C(=O)N3)c1

IC50 [1]: 390 nM
SMILES: Cc1ccc(S(=O)(=O)Nc2ccc3c(c2)CN(C)C(=O)N3)cc1

IC50 [1]: 880 nM
SMILES: COc1ccc(S(=O)(=O)Nc2ccc3c(c2)CN(C)C(=O)N3)cc1
